Screening results deposited in PubChem BioAssay by several laboratories.
EphB4 ephrin blk: blocks human EphB4 binding to ephrin-B2; 97,000 tested, 0.15% active; P54760; EphB4 LBD / TNYL-RAW-Alexa532 peptide, fluorescence polarization; inhibition, % at 7 µM; AID 720;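 active = inhibition above the screen-wide mean inhibition plus 3 SD, cut at about 15% in these data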;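 also: 0% = DMSO wells and 100% = excess unlabeled TNYL-RAW peptide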
PLK1 inh: inhibitors of human PLK1 kinase; P53350; recombinant PLK1 kinase, TR-FRET peptide phosphorylation; inhibition, % at 10 µM; 97,000 tested, 0.53% active; AID 619;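 active = inhibition of 50% or more in the single-concentration screen; inactive = inhibition below 50%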;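 also: 0% = DMSO max control and 100% = H-89 dihydrochloride min control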
FAK inh: inhibitors of human focal adhesion kinase; Q05397; biochemical FAK kinase activity assay; inhibition, %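 (tested at 7 µM)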; 97,000 tested, 0.84% active; in the data active = inhibition above about 19%;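 also: 0% = DMSO and 100% = reference compound high control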
Rev-RRE block: inhibitors of HIV-1 Rev-RRE RNA interaction; P05866; Rev peptide-RRE RNA binding, FRET; inhibition, % at 8 µM; 97,000 tested, 0.79% active;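 active = inhibition above the screen-wide mean plus 3 SD, cut at about 35% in these data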;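 also: 0% = median DMSO wells and 100% = median Neomycin B control wells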
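Material: labelled RRE RNA duplex and labelled Rev peptide / Buffer or medium: HEPES pH 7.5 salt buffer with EDTA / Compound dosing: single point, 8 µM final nominal compound concentration / Benchmarks: DMSO low control, neomycin B high control / Timing: 5 min preincubation and 15 min binding, 25 °C / Technique: FRET fluorescence readout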
Cav3 T inh: inhibitors of human Cav3.2 T-type calcium channel; Cav3.2-expressing cells, Fluo-4 calcium fluorescence FDSS; stronger effect = lower value; 100,000 tested, 4% active; B-score at 10 µM; AID 449739;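 active = single-dose well whose peak fluorescence ratio is a statistical outlier from its plate by either plate-standardised score or position-corrected B-score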
PLK1 PBD inh: inhibitors of human Plk1 polo box domain binding. 97,000 tested, 0.13% active. P53350. Plk1 PBD phosphopeptide binding, fluorescence polarization. inhibition, %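 (tested at about 20 µM)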; in the data active = inhibition above about 34%, passing the limit was not always enough
* hit, by the source's call; x = no result given; [ ] = another dose, or the depositor's remark. Sampled rows, rich in hits. Any-hit rate of the full collection: about 5.3%.

SMILES	EphB4 ephrin blk	PLK1 inh	FAK inh	Rev-RRE block	Cav3 T inh	PLK1 PBD inh
CC(C)(C)OC(=O)c1c(N)n(Cc2ccco2)c2nc3ccccc3nc12	1.1	-12.8	2.9	33.5	-5.32*	-8.2
CCN(CC)c1ccc(N=Cc2c(O)n(CCC3=CCCCC3)c(=O)[nH]c2=O)cc1	8.6	-17.0	3.0	41.6*	-5.58*	-0.6
COP(=S)(OC)SCN1C(=O)c2ccccc2C1=O	8.0	-4.0	-4.7	-1.9	0.0366	-13.3
CCCCn1c(N)c(C(=O)NCCN2CCOCC2)c2nc3ccccc3nc21	-0.7	-9.4	1.9	3.1	-0.324	5.4
N=Cc1c(O)n(-c2cccc(Cl)c2)c(=O)[nH]c1=O	3.1	9.1	4.6	12.5	-0.336	12.6
CC(=O)N(C)CC#CCN1CCC(O)CC1	x	x	x	x	-1.26	x
CCN(CC)c1ccc(/C=C2/C(=O)NC(=O)N(CC3CCCO3)C2=O)cc1 (stereo not given)	4.8	-5.8	0.8	89.5*[fluorescence artefact?]	0.433	-16.8
CC1=NCCc2c1[nH]c1ccccc21	x	x	x	x	0.0996	x
CCOP(=O)(C#CC(C)(C)C)C(O)(c1ccccc1)C(F)(F)F (stereo not given)	9.2	-14.4	-0.4	-0.2	-5.61*	3.9
COC(=O)C1=C(c2ccc(S(C)(=O)=O)cc2)C[C@@H]2CC[C@H]1N2C(=O)NCc1cccc2ccccc12	x	x	x	x	-0.655	x
O=c1cc(C(F)(F)F)c2cc3c4c(c2o1)CCCN4CCC3	3.4	-26.1	2.7	131.6*[fluorescence artefact?]	-7.83*	-156.9
C/C=C1/CN2C3CC1C(CO)(C(=O)OC)C2Cc1c3n(C)c2ccccc12 (stereo not given)	x	x	x	x	0.624	x
CO[C@H]1[C@@H](OC)CC(OC2OC(CO)C(O)C(O)C2O)/C(=C\C#N)[C@@H]1O (stereo not given in full)	x	x	x	x	0.0959	x
CC(=O)N1N=C2C3CCN(CC3)C2C1c1ccccc1 (stereo not given)	13.9	-9.1	7.3	4.2	-3.88*	-16.2
Nc1c(C(=O)NCCN2CCOCC2)c2nc3ccccc3nc2n1Cc1ccco1	2.9	3.7	6.4	44.9*	-1.74	4.1
O=c1c(C=NCc2cccs2)c(O)n(C2CCCCC2)c(=O)n1C1CCCCC1	1.6	-0.4	1.2	7.6	-4.36*	-7.5
CN1C2CCC1CC(=NO)C2	x	x	x	x	0.43	x
CC(C)CCNC(=O)c1c(N)n(CC2CCCO2)c2nc3ccccc3nc12 (stereo not given)	-5.8	-3.9	1.5	7.5	-4.2*	-15.1
COc1ccc2nc(/N=C/c3c(O)n(-c4cccc(Cl)c4)c(=O)[nH]c3=O)sc2c1	10.4	-19.5	3.5	35.9*	0.472	8.0
C1=C(c2c[nH]c3ccccc23)CCNC1	11.9	14.1	6.5	99.2*[fluorescence artefact?]	-0.901	-57.0
CC(C)Oc1cc(-n2c(=S)[nH]c3ccccc3c2=O)c(Cl)cc1Cl	3.8	-10.2	-0.2	3.8	-0.833	17.0
O=C(Cn1ncc2c3ccccc3n(Cc3ccccc3F)c2c1=O)N1CCC2(CC1)OCCO2	x	x	x	x	-8.58*	x
C=CCn1c(O)c(C=NCCN(C)C)c(=O)[nH]c1=O	3.5	-3.9	-3.7	37.8*	0.254	2.0
CCC(C)NC(=O)c1c(N)n(CC2CCCO2)c2nc3ccccc3nc12 (stereo not given)	x	x	x	x	-8.71*	x
CN1CCc2nc(N)c(C#N)c(-c3ccccc3)c2C1	3.0	8.4	7.3	45.9*	x	2.2
SMILES	EphB4 ephrin blk	PLK1 inh	FAK inh	Rev-RRE block	Cav3 T inh	PLK1 PBD inh
COCCNC(=O)c1c(N)n(Cc2ccco2)c2nc3ccccc3nc12	-3.8	-16.0	-1.7	36.0*	-1.57	-33.9
CN1CCc2nc3sc(C#N)c(N)c3c(-c3cccs3)c2C1	2.1	16.6	3.9	31.8	1.23	8.7
CCOC(=O)c1cncn1[C@H](C)c1ccccc1	x	x	x	x	0.903	x
O=C1CN(C(=O)CN2CCCCC2)C(c2ccccc2)c2cc(Br)ccc2N1 (stereo not given)	15.9*	-3.0	0.4	7.3	-1.05	23.9
CCCCCCN=C(C)c1c(O)n(CCCC)c(=O)[nH]c1=O	5.7	-2.2	3.3	-0.4	-1.17	-4.0
CC(C)N1CC=C(c2c[nH]c3ccccc23)CC1	1.7	-15.6	2.5	-3.1	-0.322	49.8
O=c1c(C=NCCN2CCNCC2)c(O)n(C2CCCCC2)c(=O)n1C1CCCCC1	3.3	3.1	2.1	3.0	-0.272	-9.8
COC(=O)C1=C(c2cc3ccccc3o2)C[C@@H]2CC[C@H]1N2C(=O)N1CCC(C)CC1	x	x	x	x	-1.93	x
C/C=C(\C)C(=O)OC1C(C)=C2C(C1OC(=O)CCCCC)C(C)(OC(C)=O)CC(OC(=O)CCC)C1(O)C2OC(=O)C1(C)O (stereo not given)	x	x	x	x	4.29*	x
COCCNC(=O)c1c(NC(=O)c2ccco2)n(Cc2ccccc2)c2nc3ccccc3nc12	5.1	1.4	3.0	22.9	-2.91	1.5
C=CCn1c(O)c(C=Nc2ccc(N(CC)CC)cc2)c(=O)[nH]c1=O	-0.9	-0.8	5.6	56.2*	0.443	-1.9
CC#CP(=O)(OCC)C(O)(c1ccccc1)C(F)(F)F (stereo not given)	0.2	-8.9	-1.0	0.5	-0.156	6.5
CCOC(=O)c1c(N)n(CCN2CCCCC2)c2nc3ccccc3nc12	5.4	-6.6	6.5	37.7*	-0.42	12.3
CC1CN(C)C(C)(C)CC1(O)c1ccccc1 (stereo not given)	1.6	-2.4	0.8	9.2	0.0705	-11.4
O=c1[nH]c(=O)n(CCC2=CCCCC2)c(O)c1C=NC1CCN(Cc2ccccc2)CC1	3.2	-11.0	-1.4	6.6	1.86	-24.8
COC(=O)C1=C(c2ccc(S(C)(=O)=O)cc2)C[C@@H]2CC[C@H]1N2C(=O)NCCCOC(C)C	x	x	x	x	1.38	x
C=CCn1c(O)c(C=NCCN2CCNCC2)c(=O)[nH]c1=O	2.5	-10.2	-0.2	9.2	0.00909	12.0
CC(C)(C)N(NC(=O)c1ccccc1)C(=O)c1ccccc1	-1.3	-7.4	-11.2	5.2	0.104	-25.1
CN(C)c1ccc(N=Cc2c(O)n(CCC3=CCCCC3)c(=O)[nH]c2=O)cc1	1.7	-6.3	0.2	9.6	0.0795	5.7
CCC(=NCc1ccc2c(c1)OCO2)c1c(O)n(C2CCCCC2)c(=O)[nH]c1=O	9.5	4.8	9.2	10.5	-5.77*	14.6
Cc1ccccc1-n1c(O)c(C=Nc2ccc(N(C)C)cc2)c(=O)[nH]c1=O	-5.4	-11.2	3.2	41.3*	0.0466	11.3
O=C(Cn1ncc2c3ccccc3n(Cc3ccccc3)c2c1=O)N1CCC2(CC1)OCCO2	x	x	x	x	-10.8*	x
Cc1c2cnn(CC(=O)N3CCC4(CC3)OCCO4)c(=O)c2c(C)n1Cc1ccc(F)cc1	x	x	x	x	0.588	x
Cc1cc2c(C(F)(F)F)cc(=O)oc2c2c1NCCC2	-1.6	-12.3	-0.9	129.8*[fluorescence artefact?]	-8.32*	-0.1
CCC(=NCCO)c1c(O)n(C2CCCCC2)c(=O)[nH]c1=O	-0.7	-3.8	-1.5	1.1	0.0425	-19.3
